# Experimental data as given in ChEMBL document CHEMBL5143761, “Aroylhydrazone Glycoconjugate Prochelators Exploit Glucose Transporter 1 (GLUT1) to Target Iron in Cancer Cells” (ACS Med Chem Lett, 2022).
# Calls of active or inactive are those of the source. The rule behind the calls is not given here.
# Experiments:
# A2780 [1] = experiment: Induction of apoptosis in human A2780 cells assessed as early apoptosis level at 20 uM incubated for 48 hrs by PI and FITC-Annexin V staining based flow cytometry; format: functional
# How it was run: (§1)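 A2780 cells exposed to compound (20 μM) for 48 h. Cells then stained with FITC-Annexin V and propidium iodide and analysed by flow cytometry for early and late apoptotic fractions. Triplicate, mean ± standard deviation.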
# MDA-MB-231 [2] = experiment: Antiproliferative activity against human MDA-MB-231 cells ectopically overexpressing GLUT1 incubated for 72 hrs by MTT assay relative to normal cells; format: functional, cell-based
# How it was run: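 MDA-MB-231 derivative line transduced to overexpress GLUT1 is compared with an isogenic control line transduced with the same vector expressing Turbo-635 fluorescent protein. GLUT1 levels were checked by Western blot. IC50 from MTT after 72 h. Triplicate, mean ± standard deviation.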
# [3] = Antiproliferative activity against human MRC5 cells incubated for 72 hrs by MTT assay; format: toxicity, cell-based
# How it was run: (§2)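 MTT assay after 72 h continuous exposure in MDA-MB-231 breast and A2780 ovarian cancer cells and MRC-5 normal lung fibroblasts. IC50 taken from the resulting dose–response.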
# MDA-MB-231 [4] = experiment: Antiproliferative activity against human MDA-MB-231 cells incubated for 72 hrs by MTT assay; format: functional, cell-based; settings: MDA-MB-231, 72 h; how it was run: as §2
# A2780 [5] = experiment: Antiproliferative activity against human A2780 cells incubated for 72 hrs by MTT assay; format: functional, cell-based; settings: A2780, 72 h; how it was run: as §2
# A2780 [6] = experiment: Antiproliferative activity against human A2780 cells incubated for 72 hrs in presence of 12.5 uM GLUT1 inhibitor phloretin by MTT assay; format: functional, cell-based
# How it was run: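 A2780 cells given test compound together with the GLUT1 inhibitor phloretin (12.5 μM) for 72 h. Read-out by MTT, giving IC50. Triplicate runs, reported as mean ± standard deviation.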
# [7] = Induction of intracellular iron sequestration in human A2780 cells at 20 uM by calcein based fluorescence assay
# A2780 [8] = experiment: Induction of apoptosis in human A2780 cells assessed as late apoptosis level at 20 uM incubated for 48 hrs by PI and FITC-Annexin V staining based flow cytometry; format: functional; how it was run: as §1
# [9] = (§3) Inhibition of cellular uptake of fluorescent glucose 2-NBDG in human A2780 cells at 50 uM incubated for 20 mins by flow cytometry; format: functional; design: scale not given: the % may be the effect or the level left
# How it was run: (§4)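 A2780 cells held 12 h in glucose-free medium. They were then coincubated for 20 min with compound (50 μM) and 2-NBDG (100 μM) in growth medium with 1 g/L D-glucose. 2-NBDG uptake was read as flow-cytometric fluorescence, with phloretin (50 μM) as positive control. Triplicate, mean ± standard deviation.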
# [10] = Ratio of IC50 for antiproliferative activity against human A2780 cells incubated for 72 hrs in presence of 12.5 uM GLUT1 inhibitor phloretin by MTT assay to IC50 antiproliferative activity against human A2780 cells incubated for 72 hrs in absence of 12.5 uM GLUT1 inhibitor phloretin by MTT assay; format: functional
# How it was run: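 A2780 ovarian cancer cells were treated for 72 h with compound, either alone or coincubated with the GLUT1 inhibitor phloretin at 12.5 μM. Viability was read by MTT assay. IC50 values were determined in triplicate under each condition and reported as averages ± standard deviation. The value is the IC50 with phloretin relative to the IC50 without it.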
# A2780 [11] = experiment: as §3; format: functional; how it was run: as §4
IC50 (MDA-MB-231 [4]),IC50 (A2780 [5]),SMILES,Activity (A2780 [1]),Activity (MDA-MB-231 [2]),IC50 at 72 h [3],inhibition (A2780 [6]),Activity [7],Activity (A2780 [8]),Activity [9],Ratio IC50 [10],inhibition (A2780 [11])
12 µM,2.1 µM,COC(=O)CCSSc1ccccc1/C=N/NC(=O)c1ccccc1,5%,Active,12 µM,Active,20%,,,,
17 µM,5.3 µM,O=C(CCSSc1ccccc1/C=N/NC(=O)c1ccccc1)N[C@H]1C(O)O[C@H](CO)[C@@H](O)[C@@H]1O (stereo partly drawn),5%,Active,33 µM,,20%,,>20%,,
6.1 µM,3.5 µM,CC(=O)N(O)CCCCCNC(=O)CCC(=O)N(O)CCCCCNC(=O)CCC(=O)N(O)CCCCCN [DEFEROXAMINE],,,9 µM,,,,,,
22 µM,2.5 µM,O=C(CCSSc1ccccc1/C=N/NC(=O)c1ccccc1)OC[C@H]1OC(O)C[C@@H](O)[C@@H]1O (stereo partly drawn),5%,Active,29 µM,,20%,20%,>20%,>5,

# Continued, molecule first:
SMILES,IC50 (MDA-MB-231 [4]),IC50 (A2780 [5]),Activity (A2780 [1]),Activity (MDA-MB-231 [2]),IC50 at 72 h [3],inhibition (A2780 [6]),Activity [7],Activity (A2780 [8]),Activity [9],Ratio IC50 [10],inhibition (A2780 [11])
O=C(N/N=C/c1ccccc1O)c1ccncc1 [SALINAZID],,,7.8%,,,,,38%,,,
O=C(CCSSc1ccccc1/C=N/NC(=O)c1ccccc1)OC[C@H]1OC(O)[C@H](O)[C@@H](O)[C@@H]1O (stereo partly drawn),17 µM,5.2 µM,5%,Active,26 µM,,20%,,>20%,,
O=C(CCc1ccc(O)cc1)c1c(O)cc(O)cc1O,,,,,,,,,,,Active
OC[C@H]1OC(O)C[C@@H](O)[C@@H]1O (stereo partly drawn),,,3.6%,,,,,3.4%,,,
